The target of assay [1] is T1, Indoleamine 2,3-dioxygenase 1 (Homo sapiens, UniProt P14902). Put plainly: Inhibition of IDO1 (unknown origin) assessed as reduction in N'-formlylkynurenine formation using D-Tryptophan as substrate in presence of ascorbate and methylene blue. The note with it: in the assay text read “ascorbate” for “aspartate”. The method, boiled down:
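Room-temperature reaction: 20 nM IDO, 2 mM D-Trp, 20 mM ascorbate, 3.5 μM methylene blue, 0.2 mg/mL catalase in 50 mM potassium phosphate pH 6.5. Initial rates tracked continuously by absorbance rise at 321 nm (N'-formylkynurenine); IC50 by nonlinear regression, normalized dose-response fit.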
Target sequence in this assay (P14902 whole entry): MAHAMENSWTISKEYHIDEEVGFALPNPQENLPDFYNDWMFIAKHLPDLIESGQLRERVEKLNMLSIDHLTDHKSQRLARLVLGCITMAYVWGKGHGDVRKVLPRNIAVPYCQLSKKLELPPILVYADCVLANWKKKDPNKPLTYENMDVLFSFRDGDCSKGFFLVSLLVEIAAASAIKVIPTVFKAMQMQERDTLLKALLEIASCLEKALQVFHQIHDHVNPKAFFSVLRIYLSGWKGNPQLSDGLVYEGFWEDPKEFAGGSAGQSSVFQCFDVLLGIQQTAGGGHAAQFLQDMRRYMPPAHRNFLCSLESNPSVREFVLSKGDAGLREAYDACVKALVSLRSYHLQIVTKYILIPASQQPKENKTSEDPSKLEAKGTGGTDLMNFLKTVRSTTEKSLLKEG

The target of assay [2] is T1, Indoleamine 2,3-dioxygenase 1. As to the kind of experiment: Inhibition of IDO1 (unknown origin) assessed as reduction in N'-formlylkynurenine formation at 1 uM using D-Tryptophan as substrate in presence of ascorbate and methylene blue relative to control.
Target sequence in this assay (P14902 whole entry, looked up): as the sequence (P14902 whole entry) above
Assay [3] shares this target. Put plainly: Inhibition of IFN-gamma-stimulated IDO1 in human HeLa cells at 1 uM after 24 hrs by Ehrlich's reagent based assay relative to control. The class given is cell-based. The procedure, abridged:
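IFN-γ (100 ng/mL, 24 h) induction of IDO1 in HeLa cells plated at 40,000/well after 24 h adherence; inhibitor in DMSO, 24 h incubation. Reaction ended with 30% TCA, heated 30 min at 50 °C, centrifuged, supernatant reacted with Ehrlich reagent 10 min at room temperature; read at 490 nm.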
Target sequence in this assay (P14902 whole entry, looked up): as the sequence (P14902 whole entry) above

The subject of another assay is MCF7. Put plainly: Cytotoxicity against human MCF7 cells after 48 hrs by MTT assay. It is filed as functional, cell-based. The note with it: MCF7, 48 h. The method, boiled down:
(§1)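 Cells seeded at 3-4 × 10^3 per well and incubated overnight, then exposed to compounds added from 10 mM DMSO stock for 48 h; 1% DMSO as negative control.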

For the next assay, the system named is HEK-293T. Put plainly: Cytotoxicity against HEK293T cells after 48 hrs by MTT assay. The class given is cell-based. The note with it: Homo sapiens. The method, boiled down: as §1
The target in assay [4] is T2, Tryptophan 2,3-dioxygenase (Homo sapiens, UniProt P48775). Put plainly: Inhibition of recombinant TDO (unknown origin) assessed as reduction in N-formylkynurenine formation using L-Tryptophan as substrate after 75 mins by UV absorption method. The method, boiled down: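 Recombinant TDO reaction at room temperature in TDO assay buffer with 200 μM L-tryptophan and inhibitor, incubated 75 min; N-formylkynurenine measured by UV absorbance at 321 nm. Blank used buffer in place of enzyme. IC50 from nonlinear regression with normalized dose-response fit.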
Target sequence in this assay (P48775 whole entry): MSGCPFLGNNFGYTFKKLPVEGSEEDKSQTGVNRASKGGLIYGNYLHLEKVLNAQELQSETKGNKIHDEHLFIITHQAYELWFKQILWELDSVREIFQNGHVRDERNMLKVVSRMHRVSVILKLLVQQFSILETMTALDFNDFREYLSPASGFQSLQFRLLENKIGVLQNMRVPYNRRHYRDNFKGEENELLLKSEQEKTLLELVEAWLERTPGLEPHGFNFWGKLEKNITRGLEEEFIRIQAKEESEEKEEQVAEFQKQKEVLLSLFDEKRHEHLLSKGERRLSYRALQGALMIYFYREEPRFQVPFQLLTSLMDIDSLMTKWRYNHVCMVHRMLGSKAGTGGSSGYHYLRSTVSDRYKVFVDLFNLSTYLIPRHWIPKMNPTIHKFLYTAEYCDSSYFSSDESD

A further assay has as its system HeLa. As to the kind of experiment: Cytotoxicity against human HeLa cells after 48 hrs by MTT assay. It is filed as functional, cell-based. The procedure, abridged: as §1
(Tetrazolium assays rely on reduction of a dye to a coloured formazan, in cell work by metabolically active cells.)

In assay [5] the target is T2, Tryptophan 2,3-dioxygenase. Put plainly: Inhibition of recombinant TDO (unknown origin) assessed as reduction in N-formylkynurenine formation at 10 uM using L-Tryptophan as substrate after 75 mins by UV absorption method relative to control. The method, boiled down:
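Room-temperature UV assay: recombinant TDO with 200 μM L-tryptophan in TDO assay buffer plus inhibitor, 75 min incubation, then absorbance at 321 nm for N-formylkynurenine. Buffer substituted for TDO as blank.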
Target sequence in this assay (P48775 whole entry, looked up): as the sequence (P48775 whole entry) above

The target of assay [6] is T1, Indoleamine 2,3-dioxygenase 1. As to the kind of experiment: Inhibition of IFN-gamma-stimulated IDO1 in human HeLa cells after 24 hrs by Ehrlich's reagent based assay. It is filed as cell-based. The procedure, abridged: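 HeLa cells (40,000/well) adhered 24 h, stimulated with 100 ng/mL human recombinant IFN-γ for 24 h, then given inhibitor in DMSO from 10 μM top dose, 3-fold dilutions to 0.1 μM, for 24 h. Stopped with 30% TCA, 30 min at 50 °C, centrifuged; supernatant mixed with Ehrlich reagent 10 min at room temperature, absorbance at 490 nm.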
Target sequence in this assay (P14902 whole entry): as the sequence (P14902 whole entry) above

A value given as a limit tells only on which side of the number the result lay.

Broadly, the IC50 is the concentration that inhibits the measured activity by half. As a reminder, the inhibition is the share of the control response that was lost under treatment. For the molecule `O=C1c2ncccc2C(=O)c2c1c(C(=O)O)c1cc(I)ccn21`, in assay [1], the half-maximal inhibitory concentration (IC50) was 420 nM. Moreover, in assay [2], the inhibition is 67%.
Take `CN(C)CCCNC(=O)c1c2c(n3ccccc13)C(=O)c1ccccc1C2=O`: the inhibition in assay [2] was 24%.
As for `NC(=S)NNC(=O)c1c2c(n3ccccc13)C(=O)c1ncccc1C2=O`, the inhibition in assay [3] came to 22%; in assay [2], 74.5%. For the same molecule, the half-inhibitory concentration (IC50) was above 20000 nM in the assay with MCF7; 23 nM in assay [1]; above 20000 nM in the assay with HEK-293T; 1200 nM in assay [4]; above 20000 nM in the assay on HeLa.
`COC(=O)c1c2c(n3ccccc13)C(=O)c1cccc(O)c1C2=O`: the inhibition in assay [3] was 12%; in [2] it was 77%. Besides, in assay [1], the half-inhibitory concentration (IC50) stood at 87 nM.
With `CC(C)OC(=O)c1c2c(n3ccccc13)C(=O)c1ccccc1C2=O`, in [2], the inhibition was found to be 13%.
In the case of `O=C1c2ccccc2C(=O)c2c1c(C(=O)NCCCO)c1ccccn21`, in assay [2], the inhibition turned out to be 15%.
Take `COc1cccc2c1C(=O)c1c(O)c3c(c(O)c1C2=O)C[C@@](O)(C(=O)CO)C[C@@H]3O[C@H]1C[C@H](N)[C@H](O)[C@H](C)O1` [DOXORUBICIN]: the IC50 in the assay on HEK-293T came to 1130 nM; in the assay on HeLa, 660 nM.
On to `O=C(O)c1cccc(NC(=O)c2c3c(n4ccccc24)C(=O)c2ncccc2C3=O)c1`, for which the inhibition in [3] was 9%; in assay [2], 74.5%. In addition, the values for the IC50 in assay [1] and in assay [4] were 148 nM and 41600 nM, respectively.
Regarding `Cc1ccccc1NC(=O)c1c2c(n3ccccc13)C(=O)c1ncccc1C2=O`, the IC50 in [1] is 427 nM; in assay [4], above 100000 nM. Besides, in [2], the inhibition was determined as 74%.
For the molecule `O=C1c2ncccc2C(=O)c2c1c(C(=O)Nc1cccc(Cl)c1)c1ccccn21`, the inhibition in [2] was found to be 34%.
For `O=C1c2c(O)cccc2C(=O)c2c1c(C(=O)O)c1ccccn21`, the inhibition in assay [2] was 60%.
On to `CCOC(=O)c1c2c(n3ccccc13)C(=O)c1cccnc1C2=O`, for which the IC50 in assay [1] was 977 nM. Further, the figures for the inhibition in assay [2] and in assay [5] were 61% and 14%, respectively.
For the molecule `O=C1c2cccnc2C(=O)c2c1c(C(=O)O)c1ccccn21`, in assay [1], the IC50 came to 288 nM. Further, the values for the inhibition in [2] and in assay [5] were 70% and 28%, respectively.
Consider `O=C1c2ncccc2C(=O)c2c1c(C(=O)Nc1ccccc1)c1ccccn21`, for which the inhibition in [3] was 25%; in assay [2], 62%. Moreover, the figures for the IC50 in assay [1] and in [4] were 119 nM and above 100000 nM, respectively.
In the case of `CN(C)CCNC(=O)c1c2c(n3ccccc13)C(=O)c1ccccc1C2=O`, in [2], the inhibition amounted to 27%.
In the case of `O=C1c2ccccc2C(=O)c2c1c(C(=O)O)c1ccccn21`, the IC50 in assay [1] came out at 714 nM. Moreover, in assay [2], the inhibition was 61%.
For `COc1ccn2c3c(c(C(=O)O)c2c1)C(=O)c1cccnc1C3=O` the same measures were 299 nM and 69%.
As to `CSc1ccn2c3c(c(C(=O)NCCN(C)C)c2c1)C(=O)c1cccnc1C3=O`, the results for the inhibition in assay [3] and in assay [2] were 42% and 72.5%, respectively. The values for the IC50 in [1] and in [6] were 50 nM and 1080 nM, respectively.
Consider `COc1ccn2c3c(c(C(=O)O)c2c1)C(=O)c1ncccc1C3=O`, for which the inhibition in assay [2] amounted to 47%.
On to `Cc1ccccc1NC(=O)c1c2c(n3ccccc13)C(=O)c1cccnc1C2=O`, for which the inhibition amounted to 38% in assay [3] and 64% in assay [2]. In addition, the IC50 was 134 nM in assay [1], above 100000 nM in [4] and 2660 nM in assay [6].
Consider `CN(C)CCNC(=O)c1c2c(n3ccccc13)C(=O)c1cccc(O)c1C2=O`, for which the inhibition in assay [2] amounted to 29%.
Regarding `COC(=O)c1c2c(n3ccccc13)C(=O)c1ncccc1C2=O`, in [1], the IC50 worked out at 438 nM. The inhibition in [2] was determined as 65%.
Regarding `COC(=O)c1c2c(n3ccccc13)C(=O)c1cccnc1C2=O`, the concentration for half-maximal inhibition (IC50) in assay [1] turned out to be 448 nM. The inhibition in [2] worked out at 69%.
For the molecule `COC(=O)c1c2c(n3ccccc13)C(=O)c1ccccc1C2=O`, the figures for the inhibition in assay [3], in [2] and in [5] were 24%, 77% and 40%, respectively. Also, the 50% inhibitory concentration (IC50) in assay [1] turned out to be 156 nM.
In the case of `CSc1ccn2c3c(c(C(=O)NCCN(C)C)c2c1)C(=O)c1ncccc1C3=O`, the inhibition in assay [3] is 77%; in [2], 80.5%. The IC50 in [1] is 39 nM; in assay [6], 372 nM.
`CN(C)CCNC(=O)c1c2c(n3ccccc13)C(=O)c1cccnc1C2=O`: the values for the inhibition in assay [3], in assay [2] and in assay [5] were 81%, 77% and 88%, respectively. For the same molecule, the concentration for half-maximal inhibition (IC50) came to 188 nM in assay [1], 7150 nM in [4] and 1240 nM in assay [6].
For the molecule `Cc1ccn2c3c(c(C(=O)O)c2c1)C(=O)c1cccnc1C3=O`, the half-maximal inhibitory concentration (IC50) in [1] is 394 nM. Also, in assay [2], the inhibition stood at 70%.
`O=C1c2ncccc2C(=O)c2c1c(Cc1ccccc1)c1ccccn21`: the inhibition in [2] came to 56%.
As for `O=C1c2cccnc2C(=O)c2c1c(C(=O)Nc1cccc(Cl)c1)c1ccccn21`, the inhibition in assay [2] worked out at 29.5%.
On to `O=C1c2ccccc2C(=O)c2c1c(C(=O)NCCO)c1ccccn21`, for which the inhibition in assay [2] was found to be 22%.
`NS(=O)(=O)NCCNC1=NON/C1=C(/NO)Nc1ccc(F)c(Br)c1` gave an inhibition in assay [3] of 96%. Also, the half-inhibitory concentration (IC50) is 73 nM in [1] and 7 nM in [6].
Take `CN(C)CCNC(=O)c1c2c(n3ccccc13)C(=O)c1ncccc1C2=O`: the inhibition in [3] turned out to be 43%; in [2], 78%; in [5], 91%. In addition, the IC50 in assay [1] was found to be 127 nM; in assay [4], 3350 nM; in assay [6], 738 nM.
As to `O=C(O)c1cccc(NC(=O)c2c3c(n4ccccc24)C(=O)c2cccnc2C3=O)c1`, the IC50 in assay [1] is 390 nM; in assay [4] it was above 100000 nM. Besides, in assay [2], the inhibition is 71.5%.
`CCOC(=O)c1c2c(n3ccccc13)C(=O)c1ccccc1C2=O`: the IC50 in assay [1] was determined as 332 nM. In assay [2], the inhibition was found to be 68%.
For `O=C1c2ncccc2C(=O)c2c1c(C(=O)O)c1ccccn21` the same measures were 1190 nM and 58%.
In the case of `O=C1c2cccnc2C(=O)c2c1c(Cc1ccccc1)c1ccccn21`, the inhibition in [2] amounted to 34%.
In the case of `Cc1ccn2c3c(c(C(=O)O)c2c1)C(=O)c1ncccc1C3=O`, in assay [2], the inhibition is 54%.
On the same count and under the same terms, with `CCOC(=O)c1c2c(n3ccccc13)C(=O)c1ncccc1C2=O` the figure was 35%.
`O=C1c2cccnc2C(=O)c2c1c(C(=O)Nc1ccccc1)c1ccccn21`: the IC50 in assay [1] was determined as 361 nM; in assay [4], 7300 nM. The inhibition in [2] was 68%.
`O=C1c2cccnc2C(=O)c2c1c(C(=O)O)c1cc(I)ccn21`: the results for the inhibition in [3] and in assay [2] were 12% and 67%, respectively. The 50% inhibitory concentration (IC50) in assay [1] worked out at 117 nM.

These data come from ChEMBL document CHEMBL4229555, “Design, synthesis and structure-activity relationship study of novel naphthoindolizine and indolizinoquinoline-5,12-dione derivatives as IDO1 inhibitors” (Bioorg Med Chem, 2018).
